High-throughput results from PubChem BioAssay.
NPY Y2 blocker – antagonists of human neuropeptide Y receptor Y2 | P49146 | NPY-Y2 expressing cells, antagonist mode | inhibition, % at 2.7 µM | 0.99% of 140,000 active | AID 793;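 also: 0% = vehicle with agonist challenge and 100% = reference antagonist with challenge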
Target sequence (P49146 whole entry, looked up): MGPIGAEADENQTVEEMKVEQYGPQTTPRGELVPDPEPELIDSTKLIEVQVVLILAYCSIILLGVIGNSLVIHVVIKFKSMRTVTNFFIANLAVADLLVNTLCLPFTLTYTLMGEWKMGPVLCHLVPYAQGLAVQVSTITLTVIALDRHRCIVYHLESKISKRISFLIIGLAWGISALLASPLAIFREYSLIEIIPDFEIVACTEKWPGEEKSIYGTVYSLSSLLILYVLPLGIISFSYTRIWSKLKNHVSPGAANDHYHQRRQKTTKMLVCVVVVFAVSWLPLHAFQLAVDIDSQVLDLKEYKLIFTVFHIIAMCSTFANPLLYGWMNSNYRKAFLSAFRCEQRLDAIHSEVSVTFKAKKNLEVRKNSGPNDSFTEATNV
NPY-Y1 PAM-ag – potentiates or activates human NPY-Y1 receptor. AID 1304. P25929. NPY-Y1 expressing cells, potentiator/agonist activation. activation, % at 3.6 µM. 0.37% of 220,000 active; in the data active = activation above about 33%, passing the limit was not always enough;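 also: cells stimulated with NPY at EC10 then isoproterenol at EC100; 0% = low agonist plus stimulus and 100% = saturating agonist plus stimulus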
Target sequence (P25929 whole entry, looked up): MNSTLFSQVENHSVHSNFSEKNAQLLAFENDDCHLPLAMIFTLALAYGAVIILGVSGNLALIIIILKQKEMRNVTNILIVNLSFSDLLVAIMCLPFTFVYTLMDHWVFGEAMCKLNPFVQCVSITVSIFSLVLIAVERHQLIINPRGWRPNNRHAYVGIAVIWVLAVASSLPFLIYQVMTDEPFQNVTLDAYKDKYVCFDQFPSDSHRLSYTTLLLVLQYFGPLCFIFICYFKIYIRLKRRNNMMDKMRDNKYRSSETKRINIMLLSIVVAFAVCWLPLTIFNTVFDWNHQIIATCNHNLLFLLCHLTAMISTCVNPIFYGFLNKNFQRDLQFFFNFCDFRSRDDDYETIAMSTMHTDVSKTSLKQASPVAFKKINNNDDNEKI
NPY-Y2 PAM-ag – potentiators or agonists of human neuropeptide Y receptor Y2; P49146; AID 1359; activation, % at 3.6 µM; 0.45% of 220,000 active; cells expressing NPY-Y2, potentiator/agonist read-out; in the data active = activation above about 27%;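 also: cells stimulated with NPY near EC25 plus isoproterenol at EC100; 0% = vehicle plus submaximal agonist and 100% = vehicle plus saturating agonist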
bCat nuc transl – alters nuclear translocation of beta-catenin in HeLa cells. AID 1665. 0.3% of 190,000 active. immunofluorescence imaging. nuclear translocation activity, % at 5 µM;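 active = nuclear translocation activity above 50% at 5 µM, with a well cell count of 50 or more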;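 also: per-cell ratio of nuclear to cytoplasmic median beta-catenin stain intensity; plate controls were DMSO negative control for no effect and GSK-3 inhibitor IX positive control for full effect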
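Test system: human HeLa cell line; Doses: 5 µM primary, 0.02–20 µM confirmation; Incubation: 24 h compound exposure, 37°C; Detection: beta-catenin immunofluorescence imaging with DAPI; Read-out: beta-catenin nuclear/cytoplasmic ratio, % activation.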
MT stabilizer – stabilizes microtubules in HeLa cells | HeLa tubulin immunostaining HCS, 24 h; share of cells brighter than vehicle mean+2SD | % tubulin-high responders, % at 10 µM | 0.83% of 200,000 active;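 active = plate Z-score above 3 for both tubulin-high and condensed-nucleus cell shares, with cell loss under 80%, at 10 µM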;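 also: anti alpha tubulin signal scored within the nucleus-defined area of each cell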
NPY-Y1 antag – blocks the human neuropeptide Y Y1 receptor; P25929; HEK293-CNG Y1 cells, membrane potential fluorescence; NPY at EC95, then isoproterenol; inhibition, % at 3.6 µM; 1% of 200,000 active; AID 1040;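 active = inhibition above the campaign mean inhibition of all tested compounds plus 3 SD, cut at about 20% in these data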;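 also: 0% = DMSO wells given NPY plus isoproterenol and 100% = isoproterenol alone without NPY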
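Assay system: HEK293 cells with Y1 receptor plus CNG channel | Probe or stimulus: NPY (25 nM), isoproterenol (1 µM), Ro 20-1724 (25 µM) | Timing: Compound incubation 1 h at room temperature, readout 45 min post-stimulation | Measured by: Membrane-potential fluorescent dye readout | Benchmarks: High control isoproterenol alone, low control NPY with isoproterenol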
NPY1 antag conf – confirmation of human neuropeptide Y receptor Y1 antagonists; shares compounds with NPY-Y1 antag; HEK293-CNG NPY-Y1, membrane potential fluorescence, cAMP; NPY challenge against isoproterenol-raised cAMP; inhibition, % at 3.6 µM; 21% of 1,200 active; AID 1254; in the data active = inhibition above about 20%;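 also: 0% = vehicle with agonist plus stimulus and 100% = stimulus alone without agonist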
NPY-Y2 antag ct – counter-screen for NPY-Y1 antagonists: human NPY-Y2 antagonism. shares compounds with NPY-Y1 antag. HEK293 NPY-Y2 CNG membrane potential fluorescence; cells given NPY, then isoproterenol. inhibition, % at 3.6 µM. 28% of 1,200 active. AID 1255;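 also: 0% = DMSO with agonist challenge and 100% = reference antagonist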
* hit, by the source's call; nt = not tested or not shown. Compounds with a hit are over-represented: about 2.6% of the library has one in this group of screens. Rule as the data show it, unless noted: active = inhibition above about 17%; inactive = the rest.

SMILES | NPY Y2 blocker | NPY-Y1 PAM-ag | NPY-Y2 PAM-ag | bCat nuc transl | MT stabilizer | NPY-Y1 antag | NPY1 antag conf | NPY-Y2 antag ct
CCOc1cc(/C=N/n2nnnc2N)ccc1OCc1c(C)no[n+]1[O-] | 6.5 | 0.5 | -21.9 | 0.7 | 1.7 | 21.0* | 9.1 | 9.3
O=c1c2c(-c3ccccc3)csc2nc2c3ccccc3c(NCCN3CCOCC3)nn12 | nt | -63.3 | -35.8 | -0.5 | 1.3 | 31.9* | 27.4* | 39.9*
CCCCCC(O)(CCCCC)C(=O)NNc1ccccc1 | 10.0 | 9.4 | -1.8 | 0.3 | 2.6 | 25.2* | 11.3 | 4.8
CC1(C)CC(=O)C=C(NNC(=O)OC(C)(C)C)C1 | nt | -12.9 | -5.3 | -5.7 | 3.9 | 22.1* | -2.1 | 1.5
CCOC(=O)C1CCC2(CC1)C(C#N)=C(N)Oc1n[nH]c(C)c12 (centres undefined) | -0.6 | 4.7 | -8.1 | -1.9 | 3.9 | 5.1 | nt | nt
CC(Oc1ccc(F)cc1)C(=O)Nc1ccc2ccccc2c1 (centres undefined) | 16.4 | -21.5 | -2.2 | nt | 1.7 | 40.6* | 14.1 | 10.6
Cc1ccc(CSc2nc3ccccc3c(=O)n2Cc2ccco2)cc1 | 11.0 | -35.6 | -6.0 | 1.5 | 2.9 | 27.8* | 6.5 | 14.3
N#Cc1c(-c2ccccc2)ccnc1N1CCOCC1 | nt | 30.1 | 9.9 | 0.6 | 2.7 | 2.1 | nt | nt
Cc1nn(-c2ccc(Cl)cc2)c2[nH]c(=O)c(CNCc3ccc4c(c3)OCO4)cc12 | 0.2 | 2.0 | 6.0 | -0.8 | 6.0 | 3.4 | nt | nt
CC(C)NC(=O)C1CCN(C(=O)c2cc3sccc3n2Cc2ccc(F)cc2)CC1 | -0.4 | 29.1 | 16.9 | nt | 2.2 | -6.8 | nt | nt
O=c1oc2ccccc2cc1-c1nc(-c2cccs2)cs1 | 13.2 | -27.8 | -1.9 | nt | 1.3 | 29.9* | 11.4 | 8.2
Cc1ccccc1NC(=O)COC(=O)c1c[nH]c(=O)[nH]c1=O | nt | -8.1 | -17.6 | 0.0 | 6.4 | -3.8 | nt | nt
Cc1ccc(N2CC(O)=C(c3nc4ccccc4c(=O)[nH]3)C2=N)cc1C | nt | -6.5 | 6.0 | 0.1 | 2.6 | -2.4 | nt | nt
O=S(=O)(c1ccc(Cl)cc1)N1CCC2(CC1)CO2 | nt | 1.5 | -1.2 | -6.1 | 4.5 | 5.0 | nt | nt
O=C(O)c1ccccc1C(=O)N1CCN(c2cccc(Cl)c2)CC1 | 5.3 | -13.6 | 0.8 | -0.6 | 4.0 | 4.3 | nt | nt
C/C(=N\Nc1nc(C)c(C)s1)c1ccc([N+](=O)[O-])cc1 | nt | 25.8 | 20.3 | -1.1 | 2.2 | 37.7* | 41.9* | 53.6*
Cc1cc(Cl)c(OCCOCCN2CCCC(C)C2)c(Br)c1 (centres undefined) | nt | -22.6 | -28.3 | 2.2 | 1.3 | 23.0* | 5.3 | 11.0
CSc1nc(Oc2ccc(F)cc2)c2ccccc2n1 | 11.4 | -22.6 | -19.4 | -0.1 | 0.5 | 22.8* | 5.7 | 9.4
COc1cccc(C(=O)NC(Cc2ccccc2)c2ccc3c(c2)OCCCO3)c1 (centres undefined) | 4.2 | -27.1 | -18.3 | -5.3 | 2.4 | 2.1 | nt | nt
CC(=O)N1CCN(Cc2nc3cc(NC(=O)c4ccccc4C)ccc3n2C)CC1 | 2.0 | 3.7 | -10.3 | -1.1 | 2.8 | 2.0 | nt | nt
CCOCCCNC(=O)C(NC(=O)Cc1cccs1)c1ccc(OC)cc1 (centres undefined) | nt | -4.0 | -14.2 | 5.8 | 3.6 | 0.5 | nt | nt
COC(=O)/C(=N/Nc1ccccc1C)N1CCCc2ccccc21 | 6.2 | -18.5 | -20.1 | -0.9 | 3.6 | 35.8* | 15.9 | 13.0
CCOC(=O)CC1C(=O)NCCN1C(=O)c1cc2c(=O)n3cccc(C)c3nc2s1 (centres undefined) | 0.3 | -15.7 | -9.4 | nt | 3.7 | 0.6 | nt | nt
COc1cc(C(C(=O)NC2CCCCC2)N(Cc2ccco2)C(=O)c2cnccn2)cc(OC)c1OC (centres undefined) | nt | 3.4 | 2.8 | 0.9 | 1.7 | 5.9 | nt | nt
CCC(CC)NC(=O)CCCSc1nc2ccccc2[nH]1 | nt | 8.8 | -0.1 | -1.7 | 3.2 | 1.4 | nt | nt
SMILES | NPY Y2 blocker | NPY-Y1 PAM-ag | NPY-Y2 PAM-ag | bCat nuc transl | MT stabilizer | NPY-Y1 antag | NPY1 antag conf | NPY-Y2 antag ct
CCCSc1nc2cc(OC)c(OC)cc2c(=N)n1CCCN1CCOCC1 | nt | -52.0 | -43.1 | -2.6 | 2.7 | 71.3* | 22.4* | 31.7*
CCN(CC)CCn1c(SCC(=O)Nc2ccc(F)cc2)nc2c(sc3ccccc32)c1=O | nt | -55.2 | -24.7 | -4.9 | 6.3 | 34.6* | 14.9 | 28.8*
Fc1ccc2nc(C3CCCCN3Cc3nc(CC4CC4)no3)[nH]c2c1 (centres undefined) | nt | -14.6 | -5.7 | 1.8 | 1.9 | 39.3* | 9.3 | 10.7
Cc1cccc(OCc2n(CC(=O)OC3CC(C)CCC3C(C)C)c3ccccc3[n+]2C)c1 (centres undefined) | nt | -48.5 | -24.7 | 8.2 | 66.6 | 28.5* | 24.1* | 38.9*
COc1ccccc1NC(=S)N(Cc1ccccc1)Cc1cccs1 | nt | -3.4 | 1.8 | -2.1 | 1.0 | 26.6* | 8.6 | 9.8
CCCCOCP(=O)(CCCC)COCCCC | 2.9 | -8.2 | -8.1 | nt | 1.9 | -4.2 | nt | nt
O=C(c1ccccc1)N1CCC(c2nc(-c3ccc(S(=O)(=O)N4CCOCC4)cc3)no2)CC1 | -2.8 | 30.4 | -1.6 | -1.1 | 2.0 | -5.7 | nt | nt
O=C1C=C(NCc2ccc(Cl)c(Cl)c2)C2(CCCCC2)O1 | 14.8 | 3.0 | -6.0 | -2.0 | 2.5 | 42.5* | 10.3 | 7.2
CCC(C)NC(=O)CCC(=O)Nc1ccc2nc(N3CC(C)CC(C)C3)cc(C)c2c1 (centres undefined) | nt | 5.6 | 4.5 | 1.1 | 1.0 | 9.2 | nt | nt
Cc1ccc(NC(=O)c2ccccc2OCc2ccc([N+](=O)[O-])cc2)nc1 | nt | 5.0 | -21.5 | -2.9 | 4.4 | 4.6 | nt | nt
CC1CC(C)CN(S(=O)(=O)c2ccc(C(=O)N(c3ccccn3)C3CCCCC3)cc2)C1 (centres undefined) | nt | -15.1 | -5.1 | -1.2 | 2.3 | 30.7* | 9.3 | 7.2
Cc1cc(C(=O)OCC(=O)c2cccs2)c2ccccc2n1 | nt | -2.5 | -15.8 | -0.4 | 3.3 | -4.3 | nt | nt
C=CCN(C(=O)CSc1nc2c(sc3ccccc32)c(=O)n1CCN(CC)CC)c1ccccc1 | nt | -16.9 | -8.7 | -1.1 | 2.3 | 23.2* | 43.8* | 64.9*
COc1ccc(Oc2cn[nH]c2-c2ccc(O)cc2O)cc1 | 3.3 | -34.2 | 5.7 | -3.1 | 2.6 | 61.4* | 40.2* | 2.2
CCCCOc1c(Cl)cc(CNC(C)(C)CO)cc1OCC | 7.3 | -34.8 | -14.3 | nt | 3.1 | 23.5* | 7.0 | 6.4
COc1ccc(COCC(O)CN(Cc2ccccc2)C(C)C)cc1OC (centres undefined) | nt | 3.4 | 4.2 | -4.5 | 3.5 | 1.8 | nt | nt
O=C(Cn1c(-c2cscn2)nc2ccccc21)Nc1ccccc1F | -1.2 | -18.5 | -15.8 | nt | 4.5 | -1.4 | nt | nt
O=C(COC(=O)CCC(=O)c1ccc2c(c1)OCCO2)NCc1ccc2c(c1)OCO2 | 6.6 | -27.5 | -12.5 | -2.9 | 5.1 | 21.1* | 12.1 | 9.5
